Data from ChEMBL document CHEMBL1127809, “Pentamidine congeners. 2. 2-butene-bridged aromatic diamidines and diimidazolines as potential anti-Pneumocystis carinii pneumonia agents” (1994).
Values joined by “and” are separate entries in the source; they are usually repeats but may differ in a detail not shown here. Equal values may be shown once.

Columns and labels:
Type in all cases: functional
Rattus norvegicus [1] = assay: In vivo anti-Pneumocystis carinii toxicity in rats administered intravenously at 10 mg/kg/day; 0 indicates no local, clinical, histologic toxicity
Outline: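 Host toxicity in immunosuppressed PCP rats dosed iv daily for 2 weeks. Animals were observed daily for health and well-being. Liver and kidney were examined by light microscopy for pathologic changes. Scoring: 0 = no local, clinical or histologic toxicity; 1+ = all survived, some local injection-site toxicity; 2+ = most survived, some severe distress, clinical toxicity and histopathology; 3+ = acute toxicity or decline with <50% deaths; 4+ = ≥50% deaths.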

Rattus norvegicus [2] = organism: Rattus norvegicus; assay: Anti-Pneumocystis carinii activity was measured as percentage of number of cysts counted per gram of lung tissue; design: concentration or dose not given beside the values
Outline: (§1)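 Immunosuppressed rats with PCP; compound given by daily iv injection over 2 weeks at 10 mg/kg/day, or at 5 or 1 mg/kg/day where shown. Saline is the negative control and pentamidine the positive control. Cysts are counted per gram of lung tissue and expressed as % of the saline-treated control ± SE (n rats). Significance is given as P vs saline or vs pentamidine.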

Rattus norvegicus [3] = organism: Rattus norvegicus; assay: Anti- Pneumocystis carinii activity was measured as percentage of number of cysts counted per gram of lung tissue; outline: as §1
Rattus norvegicus [4] = assay: Anti- Pneumocystis carinii activity was measured as percentage of number of cysts counted per gram of lung tissue at a dose of 10 mg/kg/day; outline: as §1
Rattus norvegicus [5] = assay: Anti- Pneumocystis carinii activity was measured as percentage of number of cysts counted per gram of lung tissue at a dose of 1 mg/kg/day; outline: as §1
Rattus norvegicus [6] = assay: Anti- Pneumocystis carinii activity was measured as percentage of number of cysts counted per gram of lung tissue at a dose of 5.0 mg/kg/day; outline: as §1

Structure (SMILES) | Toxicity (Rattus norvegicus [1]; route intravenous) | Control (Rattus norvegicus [2]) | Toxicity (Rattus norvegicus [1]) | further results
C(=C/COc1ccc(C2=NCCN2)cc1)/COc1ccc(C2=NCCN2)cc1.Cl.Cl | 0 | 1.22% |  | 
N=C(N)c1ccc(OCCCCCOc2ccc(C(=N)N)cc2)cc1 [PENTAMIDINE] | 2 |  |  | Control (Rattus norvegicus [3]): <5.31% and <4.95%
Cl.Cl.N=C(N)c1ccc(OC/C=C\COc2ccc(C(=N)N)cc2)cc1 | 0 | 1.1% |  | 
COc1cc(C2=NCCN2)ccc1OC/C=C\COc1ccc(C2=NCCN2)cc1OC.Cl.Cl |  | 15.6% | Local toxicity | 
COc1cc(C(=N)N)ccc1OC/C=C/COc1ccc(C(=N)N)cc1OC.Cl |  | 35.5% | Local toxicity | 
COc1cc(C(=N)N)ccc1OC/C=C\COc1ccc(C(=N)N)cc1OC.Cl.Cl | 0 | 21.4% |  | 
COc1cc(C2=NCCN2)ccc1OC/C=C/COc1ccc(C2=NCCN2)cc1OC.Cl.Cl |  | 1.5% | Toxic | 
C(=C\COc1ccc(C2=NCCN2)cc1)/COc1ccc(C2=NCCN2)cc1.Cl.Cl | 0 | 1.22% |  | Control (Rattus norvegicus [4]): 1.38%; Control (Rattus norvegicus [5]): 39.6%; Control (Rattus norvegicus [6]): 5.61%
Cl.Cl.N=C(N)c1ccc(OC/C=C/COc2ccc(C(=N)N)cc2)cc1 | 0 | 0.67% |  | 
